Data set [1] deals with marmoset EBV-BLCs and co-culture with lymphocytes. Nature of the data set: FACS-based immunotoxicity assay. It is filed as cell-based, Callithrix jacchus. As to conditions: CellTrace-stained EBV-BLCs, 24 h, 30, 10, 3, 1 μg/mL tested. A digest of the protocol:
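EBV-BLCs were prestained with CellTrace for 20 min at RT and plated at 1 × 10^3 cells/well. Peptide (30, 10, 3, 1 μg/mL; medium as negative control) was added for 1 h at 37 °C, 5% CO2, in medium with 10% FCS. Freshly thawed axillary lymph node mononuclear cells from an EAE marmoset were then added at 1 × 10^5 cells/well for 24 h. Cells were stained with a live/dead marker and AnnexinV-APC, then fixed in 1% PFA/AnnexinV binding buffer. CellTrace+ and CellTrace– gates were each gated for AnnexinV and live/dead. Non-co-cultured lymphocytes served as control.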

For a further data set, the system named is Human EBV-infected BLCs. Put plainly: Immunofluorescence microscopy of bioorthogonal peptides. It is filed as cell-based. As to conditions: for Intracellular aggregation in EBV-infected BLCs (within LC3 positive vesicles): 6.2 and 25 μM (also 3.1, 12.5 μM), 48 h, serum-free, CuAAC Alexa647-azide; for Aggregates in the absence of cells (CuAAC with Alexa647-azide): serum-free medium, no cells. A digest of the protocol:
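Human BSM EBV-lymphoblastoid cells (1.5 × 10^6/well) were incubated with peptide (6.25 or 25 μM; medium as control) in serum-free R0 medium at 37 °C. Cytospins (5 × 10^4 cells, 28g, 3 min) were air-dried, stored at −80 °C, and PFA-fixed. Staining: anti-LC3 1:20 overnight at 4 °C, then anti-mouse FITC 1:400. Peptide was detected by CuAAC (0.064 mM CuSO4, 0.038 mM ascorbate, 0.25 mM THPTA, AF647-azide 1:160, 100 mM Tris pH 8.0, 1 h, RT, dark). DAPI mounting; fluorescence microscopy.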

A short description of data set [2]: ThT fluorescence aggregation assay. It is filed as physicochemical. The note with it: for Concentration at which amyloid-like aggregation was observed (ThT): pH 5.0, 20 mM NaOAc, 1–200 μM tested. In short, it runs like this:
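Peptide (199 μL; 200–1 μM at pH 5.0 in 20 mM NaOAc, or 200 μM in buffers of pH 3.0–7.0) was mixed with 1 μL ThT. Fluorescence was read at 37 °C (ex 444 nm, em 485 nm, 10 nm bandwidth) every 10 min for at least 15 h with gentle agitation. Signal was normalised to buffer plus ThT. Runs were done at least three times, each in triplicate; end point at 15 h.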

Data set [3] is described as follows: Seeded nucleation ThT aggregation assay. The note with it: 40 μM peptide, 200 μL, pH 5.0; seeds of 5 or 7, 3–300 ng. It is filed as physicochemical. In short, it runs like this: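 Seeds were prepared by centrifuging aggregated peptide (20000g, 30 min) and homogenising the pellet in 20 mM NaOAc to an estimated 0.1 mg/mL. ThT fluorescence was followed at 37 °C (ex 444 nm, em 485 nm) in kinetic mode.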

Ends that are not written are not given here.

As to MOG31-55(Pg_Cit41&46) [Peptide 11], in data set [1], the “Concentration giving increased level of apoptosis (Annexin V)” value was more than 1000 ng/mL. Besides, in the data set with Human EBV-infected BLCs, the “Intracellular aggregation in EBV-infected BLCs (within LC3 positive vesicles)” value is reported as “small spheres” and the “Aggregates in the absence of cells (CuAAC with Alexa647-azide)” value was “large aggregates”.

For “MOG31-55(NArg3) (NATGMEVGWYRPPFSRVVHLYRNGK; UniProt Q16653 60-84, looked up, fragment) [Peptide 9]”, the “Aggregation of elongated MOG31–55 peptides (ThT)” value in data set [2] (pH 5.0, 37 °C, 1–200 μM) is given as “Neither 9 nor 10 aggregated”.

MOG35-55(Cit41) [Peptide 2]: the “Concentration at which amyloid-like aggregation was observed (ThT)” value in data set [2] (37 °C) was more than 4 µM.

For MOG35-55(Cit3) [Peptide 8], in data set [2] (200 μM, 37 °C), the “Aggregation at pH 6 compared to pH 5 (ThT)” value was approximately 3 fold and the “Aggregation at pH 7 compared to pH 5 (ThT)” value is recorded as approximately 4 fold. Also, the “Concentration at which amyloid-like aggregation was observed (ThT)” value in data set [2] (37 °C) is more than 4 µM. Also, in data set [2] (pH 5.0, 37 °C), the “Aggregation at a final concentration of 1 μM (ThT)” value is on record as “but not at a final concentration of 1 μM”.

MOG31-55(Pg_Cit46&Cit52) [Peptide 12]: in data set [1], the “Concentration giving increased level of apoptosis (Annexin V)” value is more than 1000 ng/mL. In addition, in the data set with Human EBV-infected BLCs, the “Intracellular aggregation in EBV-infected BLCs (within LC3 positive vesicles)” value is listed as “large agglomerates” and the “Aggregates in the absence of cells (CuAAC with Alexa647-azide)” value is listed as “large aggregates”.

Regarding MOG35-55(Cit46) [Peptide 3], the “Concentration at which amyloid-like aggregation was observed (ThT)” value in data set [2] (37 °C) was more than 4 µM. Besides, the “Aggregation at a final concentration of 1 μM (ThT)” value in data set [2] (pH 5.0, 37 °C) is “but not at a final concentration of 1 μM”.

MOG35-55(Cit41&Cit52) [Peptide 6]: the “Concentration at which amyloid-like aggregation was observed (ThT)” value in data set [2] (37 °C) was “aggregation at all concentrations tested”.

For “MOG35-55(Arg3) (MEVGWYRPPFSRVVHLYRNGK-NH2; not fully specified; UniProt Q16653 64-84, looked up, fragment) [Peptide 1]”, the “Aggregation kinetics on seeding (ThT)” value in data set [3] is “no aggregation was observed”. For the same substance, the “Aggregation at any pH or any concentration tested (ThT)” value in data set [2] (pH 3.0–7.0 at 200 μM, 1–200 μM at pH 5.0, 37 °C) was “did not show any aggregation”.

Source of the values: publication PMC6374747 (Biochemistry, 2018).
